Measured values of several laboratories.
Each line is one published result; the experiments were not run side by side.
ALK: ALK tyrosine kinase receptor (ALK, Homo sapiens, UniProt Q9UM73)
ALK L1196M: ALK tyrosine kinase receptor (ALK, Homo sapiens, UniProt Q9UM73, L1196M)
ALK C1156Y: ALK tyrosine kinase receptor (ALK, Homo sapiens, UniProt Q9UM73, C1156Y)

Structure (SMILES) | target | effect on | method | tested at | remaining binding [%]
COc1cnc(Nc2cccc(S(N)(=O)=O)c2)nc1N1CCN(c2ccccc2)C(=O)C1 | ALK | binding | competition with immobilised ligand | 1 µM | 100
Nc1ncc2c(n1)-c1c([nH]c3ccc(C#CC4CC4)cc13)CCCC2 | ALK L1196M | binding | competition with immobilised ligand | 1 µM | 86
O=C(c1ccc(Nc2nccc(-c3cc4ccccc4s3)n2)cc1)N1CCC(N2CCCC2)CC1 | ALK C1156Y | binding | competition with immobilised ligand | 1 µM | 77
COCCOc1nc(-c2ccc(Cl)nc2)nc2c1CN(C(=O)c1ncn3ccccc13)CC2 | ALK L1196M | cell-free assay | competition with immobilised ligand | 0.1 µM | 100
N[C@@H]1CCN(c2nccc(-c3cnn4ncccc34)n2)C1 | ALK | binding | – | 1 µM | 97
Cc1cnc(Nc2ccc(C(=O)N3CCC(N4CCCC4)CC3)cc2)nc1-c1cc2ccccc2s1 | ALK C1156Y | binding | competition with immobilised ligand | 1 µM | 34
COc1cnc(Nc2cccc(S(N)(=O)=O)c2)nc1N1CCN(c2ccccc2)CC1 | ALK L1196M | binding | competition with immobilised ligand | 1 µM | 100
CN(C)c1nccc(-c2cnc3ncccn23)n1 | ALK | binding | – | 1 µM | 73
O=C(NCC1CCOCC1)c1n[nH]cc1NC(=O)c1c(F)cccc1F | ALK | binding | competition with immobilised ligand | 1 µM | 93
Cc1cnn2ncc(-c3ccnc(N(C)C)n3)c2c1 | ALK | binding | – | 1 µM | 92
Cc1noc([C@H]2C[C@@H](c3ccc(C(F)(F)F)cc3)CN(C(=O)N3CCS(=O)(=O)C3)C2)n1 | ALK | cell-free assay | competition with immobilised ligand | 1 µM | 100
CN(C)c1nccc(-c2cnn3ncccc23)n1 | ALK L1196M | binding | – | 1 µM | 100
CCS(=O)(=O)c1cc2cc(C[C@](O)(CC(C)(C)c3ccc(F)cc3C(N)=O)C(F)(F)F)[nH]c2cn1 | ALK C1156Y | cell-free assay | competition with immobilised ligand | 1 µM | 96
CN(CCCC(F)(F)F)c1nccc(-c2cnn3ncccc23)n1 | ALK | binding | – | 1 µM | 97
CCCCN(CCCC)C(=O)CN1C[C@@H](c2cc(OC)c3c(c2)OCO3)[C@H](C(=O)O)[C@H]1CC(C)(C)CCC | ALK C1156Y | cell-free assay | competition with immobilised ligand | 1 µM | 95.4
O=C(NCCCN1CCOCC1)c1ccc(Nc2nccc(-c3cc4ccccc4s3)n2)cc1 | ALK L1196M | binding | competition with immobilised ligand | 1 µM | 100
CC(=O)N1CCC(c2ccc(C(=O)NC3=NCCN3)cc2C(F)(F)F)CC1 | ALK C1156Y | cell-free assay | competition with immobilised ligand | 1 µM | 100
C[C@H]1CCN(c2nccc(-c3cnn4ncccc34)n2)C1 | ALK | binding | – | 1 µM | 82
